In brackets after ≈: the same amount, converted by molar mass. Activity calls are given as the source filed them. No cut-off for these calls is given here. Residues, ends and D or L forms follow the SMILES beside them.
Legend:
Spodoptera exigua [1] = assay: (§1) Inhibition of PLA2 in hemocytes of Spodoptera exigua fifth-instar larvae using pyrene-labeled phospholipid substrate by spectrofluorometry; assay type: cell-based
Outline: (§2)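 PLA2 from fifth-instar S. exigua hemocytes: hemolymph spun 500 × g 10 min, hemocytes sonicated in PBS, 12,500 × g 10 min 4°C supernatant. Enzyme (10 μg) preincubated with 10 μl sample, 25°C, 10 min; pyrene-labeled phosphatidylcholine substrate added with BSA and CaCl2 in PBS pH 7.4; residual activity by fluorescence, ex 348/em 390 nm. Triplicate independent samplings; I50 derived.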

[2] = as §1; assay type: cell-based; settings: read-out: I50; outline: as §2
Spodoptera exigua [3] = assay: Inhibition of immune responses in Spodoptera exigua fifth-instar larvae assessed as inhibition of hemocytic nodulation in response to Escherichia coli challenge by stereomicroscopy; assay type: functional, organism-based; settings: read-out: I50
Outline: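 Fifth-instar S. exigua injected with E. coli (3.2 × 10^4 cells) mixed with compound in 10 μl; after 8 h at 25°C melanized nodules counted under stereomicroscope at ×50. Three replicates; I50 derived.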

Plutella xylostella [4] = assay: Insecticidal activity against Plutella xylostella (diamondback moth) fourth-instar larvae fed on cabbage leaves soaked in compound solutions measured 48 hr post compound treatment by leaf-dipping method; assay type: functional
Outline: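 Leaf-dip feeding assay: Chinese cabbage pieces (1 cm2) soaked 5 min in test solutions at predetermined concentrations, briefly dried in the dark, then fed to P. xylostella larvae (field-origin colony reared on cabbage at 25 ± 1°C, 16:8 h light:dark). Three replicates of 10 larvae per dose. Mortality scored at 48 h; dead = no coordinated movement when prodded. Dose-mortality curves give LC50.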

Plutella xylostella [5] = assay: Potentiation of 1000 ppm Bacillus thuringiensis-induced pathogenicity against Plutella xylostella (diamondback moth) fourth-instar larvae at 10000 ppm measured 48 hr post compound treatment; assay type: functional, organism-based
Outline: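 P. xylostella larvae fed Chinese cabbage pieces (1 cm2) dipped 5 min in test solutions together with commercial B. thuringiensis subsp. kurstaki, briefly dried in dark. Mortality at 48 h, with dead meaning no coordinated movement on probing; 10 larvae per replicate, three replicates; arcsine-square-root transformed, LSD test.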

[6] = tested on: Phenoloxidase (Spodoptera exigua); assay: Inhibition of phenoloxidase activity in hemolymph of Spodoptera exigua fifth-instar larvae using DOPA substrate

Row | SMILES | inhibition (Spodoptera exigua [1]) | IC50 [2] [µM] | IC50 (Spodoptera exigua [3]) [µM] | LC50 (Plutella xylostella [4]) [µg/mL] | Activity (Plutella xylostella [5]) | inhibition [6]
1 | c1ccc2[nH]ccc2c1 [INDOLE] | Dose-dependent effect | 64.9 | 52.9 | 6270 (≈ 53.6 mM) | Active | 
2 | O=C(O)[C@H](Cc1ccc(O)cc1)NC(=O)[C@@H]1CCCN1 (H-Pro-Tyr-OH) | Dose-dependent effect | 522 | 473 | 7690 (≈ 27.6 mM) | Active | Dose-dependent effect
3 | CC(=O)/C=C/c1ccccc1 [BUTENONE] | Dose-dependent effect |  |  |  | Active | 
4 | O=C1Cc2ccccc2N1 [OXINDOLE] | Dose-dependent effect | 46.2 | 32.3 | 4830 (≈ 36.3 mM) | Active | Dose-dependent effect
5 | CC(=O)N[C@@H](Cc1ccccc1)C(=O)NCC(=O)N[C@H](C(=O)O)C(C)C (Ac-Phe-Gly-Val-OH) | Dose-dependent effect | 428 | 423 | 8350 (≈ 23 mM) | Active | Dose-dependent effect
6 | O=C(O)CCc1ccc(O)cc1 [HYDROXYPHENYL PROPIONIC ACID] | Dose-dependent effect | 49.5 | 58.7 | 6640 (≈ 40 mM) | Active | Dose-dependent effect
7 | O=C1N[C@@H](Cc2ccc(O)cc2)C(=O)N2CCC[C@@H]12 | Dose-dependent effect | 47.8 | 37.7 | 5950 (≈ 22.9 mM) | Active | 

From ChEMBL document CHEMBL3046821, “Phospholipase A2 inhibitors synthesized by two entomopathogenic bacteria, Xenorhabdus nematophila and Photorhabdus temperata subsp. temperata” (Appl Environ Microbiol, 2012)
